Results pooled from the literature.
Lines come from different studies, so protocols differ.
Read-out: enzyme activity
Action: inhibitor
rep main protease: Replicase polyprotein 1ab, main protease (rep, Severe acute respiratory syndrome coronavirus 2, UniProt P0DTD1)
rep papain-like protease: Replicase polyprotein 1ab, papain-like protease (rep, Severe acute respiratory syndrome coronavirus 2, UniProt P0DTD1)

O=C(Nc1cccc(C(F)(F)F)c1)c1ccc([N+](=O)[O-])o1
inhibition (rep main protease; 20 µM): 1.47%

Cn1c(C(=O)Nc2ccc(Cl)cc2)cc2c(=O)n3ccccc3nc21
inhibition (rep main protease; 100 µM): 33%

Cc1ncc(/C=C\C(=O)N2C[C@@H](NC(=O)c3ccc[nH]c3=O)CC3(CCOCC3)C2)c(=O)[nH]1
inhibition (rep main protease; 5 µM): 15.5%

O=C(O)c1cc(O)c2c(c1)C([C@@H]1c3cc(C(=O)O)cc(O)c3C(=O)c3c(O[C@H]4O[C@H](CO)[C@@H](O)[C@H](O)[C@H]4O)cccc31)c1cccc(O[C@H]3O[C@H](CO)[C@@H](O)[C@H](O)[C@H]3O)c1C2=O (stereo partly drawn)
inhibition (rep main protease; 20 µM): 103%

Cc1cccn2c(=O)c3cc(C(=O)Nc4ccc(N(C)C)cc4)n(C)c3nc12
inhibition (rep main protease; 10 µM): 8.7%

Clc1nc2ccccc2cc1/C=N\c1ccc(Br)nc1
inhibition (rep papain-like protease; 10 µM): 3.5%

O=C(Oc1cncc(Cl)c1)c1cc2c(Cl)cc(Cl)cc2[nH]1
inhibition (rep main protease; fluorescence; 10 µM; pH 7.2): 100%

O=C(O)/C=C/c1ccc(O)c(O)c1
inhibition (rep main protease; FRET; 10 µM; 10 min): < 25%

COc1cc([C@H]2OC[C@H]3[C@@H]2CO[C@H]3c2ccc(OC)c(OC)c2)ccc1O
inhibition (rep papain-like protease; 50 µM): 8.5%

O=C1C=CC(=O)c2ccccc21
inhibition (rep main protease; 1 µM): 90.5%

C[C@]1(C(=O)NC[C@H](NC(=O)c2cncc3[nH]ccc23)c2ccc3ccccc3c2)CCNC1=O
inhibition (rep main protease; 5 µM): 13.7%

COCOc1cc(C)cc2c1C(=O)C=CC2=O
inhibition (rep main protease; 1 µM): 4.6%

O=C(CCc1ccccc1)Nc1ccc2c(c1)C(=O)OC2
inhibition (rep main protease; 20 µM): -0.804%

COc1cc(CC(C)NCc2cc(NC(=O)c3ccccn3)cc(C(=O)N(C)C)c2)ccc1O (stereo not drawn)
inhibition (rep main protease; 100 µg/mL): 5.47%

COc1cccc2c1C(=O)C(C(C)=O)=CC2=O
inhibition (rep main protease; 1 µM): 94.3%

Cn1cc2c(n1)c(=O)n(Cc1ccc(F)cc1)c1nn(CCOc3ccc(F)cc3)c(=O)n21
inhibition (rep main protease; 20 µM): 13%

Cc1ccc2nc(Cl)c(C=Nc3cc(Br)ccn3)cc2c1
inhibition (rep papain-like protease; 100 µM): 23.9%

CN(C)C(=O)COC(=O)Cc1ccc(OC(=O)c2ccc(NC(=N)N)cc2)cc1
inhibition (rep main protease; 10 µM): 6%

O=c1c(O)c(-c2ccccc2)oc2cc(O)cc(O)c12
inhibition (rep main protease; FRET; 10 µM; 10 min): 25 to 50%

Cn1c(C(=O)Nc2ccc3c(c2)OCCO3)cc2c(=O)n3ccccc3nc21
inhibition (rep main protease; 10 µM): 42%

C[C@@H]1O[C@@H](OC[C@H]2O[C@@H](OCCc3ccc(O)c(O)c3)[C@H](OC(=O)/C=C/c3ccc(O)c(O)c3)[C@@H](O)[C@@H]2O)[C@H](O)[C@H](O)[C@H]1O
inhibition (rep main protease; 10 µM): 61.7%

O=C(O)c1cc(N(Cc2ccccc2O)Cc2cc(O)ccc2O)ccc1O
inhibition (rep main protease; 20 µM): -1.57%

O=C(O)[C@H]1O[C@@H](Oc2cc3oc(-c4ccc(O)cc4)cc(=O)c3c(O)c2O)[C@H](O)[C@@H](O)[C@@H]1O
inhibition (rep papain-like protease; 50 µM): 41.8%

CC[C@H](NC(=O)OCc1ccccc1)C(=O)N[C@H](C(=O)N[C@@H](Cc1ccccc1)C(=O)N(C)N(C#N)CCC(N)=O)C(C)(C)C
inhibition (rep main protease; fluorescence; 50 µM; pH 7.2): 100%

COc1cc(C[C@@H](C)[C@@H](C)Cc2cc(O)c(OC)c(OC)c2)cc(O)c1OC
inhibition (rep main protease; FRET; 8 µM): 58%

NC(=O)CSc1nnc2c3ccccc3nc(-c3ccc(F)cc3)n12
inhibition (rep main protease; 20 µM): 20.1%

Cc1c(-c2cnccn2)ssc1=S
inhibition (rep main protease; 20 µM): 97.6%

CCC(=O)Oc1cccc2c1C(=O)C=CC2=O
inhibition (rep main protease; 1 µM): 96.5%

COc1ccc2nc(Cl)c(/C=N/c3ccc(-c4nc5ccccc5[nH]4)cc3)cc2c1
inhibition (rep papain-like protease; 100 µM): 13.5%

O=C(NC[C@H](NC(=O)c1cn[nH]c1-c1ccccn1)c1ccc2ccccc2c1)c1cn[nH]c1
inhibition (rep main protease; 5 µM): 10.7%

CCc1ccc(NC(=O)c2cc3c(=O)n4ccccc4nc3n2C)cc1
inhibition (rep main protease; 100 µM): 49%

O=C(/C=C/c1ccc(O)c(O)c1)O[C@@H]1C[C@](O)(C(=O)O)C[C@@H](O)[C@H]1O
inhibition (rep papain-like protease; 50 µM): 12.5%

COc1cc(-c2oc3cc(O)cc(O)c3c(=O)c2O)ccc1O
inhibition (rep main protease; FRET; 10 µM; 10 min): 25 to 50%

Cc1ccc(-n2cccc2)c(NC(=O)Nc2ccccc2C(F)(F)F)c1
inhibition (rep main protease; 20 µM): 11.4%

O=c1cc(-c2ccc(O)cc2)oc2cc(O)c(O)c(O)c12
inhibition (rep papain-like protease; 50 µM): 65.7%

Cc1cc(NC(=O)c2cc3c(=O)n4cccc(C)c4nc3n2C)ccc1Br
inhibition (rep main protease; 10 µM): 30%

O=C(Oc1cncc(Cl)c1)c1ccc2[nH]c3c(c2c1)CCCC3
inhibition (rep main protease; fluorescence; 10 µM; pH 7.2): 100%

CC1(C)C=Cc2cc(-c3coc4cc(O)cc(O)c4c3=O)ccc2O1
inhibition (rep main protease; 8 µM): 11.8%

O=C(/C=C/c1ccc(O)c(O)c1)OC1CC(OC(=O)/C=C/c2ccc(O)c(O)c2)(C(=O)O)CC(O)C1O (stereo not drawn)
inhibition (rep main protease; 10 µM): 27.8%

COc1cc(C)cc2c1C(=O)C=CC2=O
inhibition (rep main protease; 10 µM): 90.4%

Cc1ccc(NC(=O)c2cc3c(=O)n4cccc(C)c4nc3n2C)cc1Cl
inhibition (rep main protease; 100 µM): 37%

O=C1C=CC(=O)c2c(O)cccc21
inhibition (rep main protease; 0.1 µM): 20.3%

CN(C(=O)[C@H](Cc1ccccc1)NC(=O)OCc1ccccc1)N(C#N)CCC(N)=O
inhibition (rep main protease; fluorescence; 50 µM; pH 7.2): 100%

N#CSc1cc(SC#N)c(N)nc1N
inhibition (rep main protease; 20 µM): 98.8%

O=c1c(O)c(-c2cc(O)c(O)c(O)c2)oc2cc(O)ccc12
inhibition (rep main protease; 20 µM): 94.9%

C[C@@H]1O[C@@H](O[C@@H]2[C@@H](O)[C@H](OCCc3ccc(O)c(O)c3)O[C@H](CO)[C@H]2OC(=O)/C=C/c2ccc(O)c(O)c2)[C@H](O)[C@H](O)[C@H]1O
inhibition (rep papain-like protease; 50 µM): 15.6%

CC(=O)Nc1ccc(-c2cnc(/N=C\c3cc4ccccc4nc3Cl)s2)cc1
inhibition (rep papain-like protease; 10 µM): 39%

O=C1c2cccc(O)c2C(=O)c2c(O)cc(CO)cc21
inhibition (rep main protease; 10 µM): 10.1%

NC(=O)CCOC1CCN(C(c2ccccc2)c2ccccc2)CC1
inhibition (rep main protease; 20 µM): 11.5%

CCc1cscc1C(=O)N1Cc2ccccc2C[C@H]1CNC(=O)c1cccc2[nH]ncc12
inhibition (rep main protease; 5 µM): 10.8%

COc1ccc(OC)c2c1C(=O)C=CC2=O
inhibition (rep main protease; 10 µM): 78.5%
